# In the library only some 1.9% were active in any assay of this set; here they are far more common.
# PP5 inh – PP5 phosphatase inhibitors, primary screen, biochemical, fluorescence; Serine/threonine-protein phosphatase 5 (Homo sapiens), P53041; purified PP5c, OMFP substrate fluorescence; inhibition, % at 6.7 µM; 320,000 compounds, 0.18% hits; AID 1987, 2009;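 active means inhibition above the campaign's mean inhibition across all tested compounds plus 3 SD, cut at about 9.5% in these data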;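 further: 0% = DMSO only and 100% = 100 µM cantharidin control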
# Target sequence (P53041 whole entry, looked up): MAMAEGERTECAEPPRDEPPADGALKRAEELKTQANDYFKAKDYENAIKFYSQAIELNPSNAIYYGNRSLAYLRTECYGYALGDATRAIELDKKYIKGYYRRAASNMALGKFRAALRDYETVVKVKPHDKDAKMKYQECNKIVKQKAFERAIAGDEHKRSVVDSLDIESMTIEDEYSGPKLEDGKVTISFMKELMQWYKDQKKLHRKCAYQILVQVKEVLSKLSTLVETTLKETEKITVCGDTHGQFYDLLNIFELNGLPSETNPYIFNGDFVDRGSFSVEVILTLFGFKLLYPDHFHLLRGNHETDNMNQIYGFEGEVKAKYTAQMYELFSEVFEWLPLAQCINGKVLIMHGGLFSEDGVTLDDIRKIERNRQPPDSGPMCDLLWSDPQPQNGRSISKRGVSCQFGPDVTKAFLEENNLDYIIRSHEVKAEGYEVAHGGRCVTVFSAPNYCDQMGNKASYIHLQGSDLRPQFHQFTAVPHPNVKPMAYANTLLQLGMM
# LMPTP inh – LMPTP phosphatase inhibitors, primary screen, biochemical, fluorescence intensity, uHTS; AID 651560, 2012; recombinant LMPTP-A, OMFP fluorogenic substrate; 360,000 compounds, 0.22% hits; inhibition, % at 20 µM; Low molecular weight phosphotyrosine protein phosphatase (Homo sapiens), P24666;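 active means compounds that cut the enzyme signal by at least half of the control window in the single-dose screen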;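 further: plate controls were DMSO wells with enzyme plus substrate for no effect and substrate without enzyme for full effect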
#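 Assay system: LMPTP-A phosphatase enzyme | Input: 0.625 nM enzyme | Also added: Fluorogenic phosphatase substrate OMFP at 400 µM final | Compound dosing: One test concentration per compound, 20 µM, with 3% DMSO overall | Schedule: 50 min enzyme reaction at room temperature, protected from light | Signal: Fluorescence intensity | Benchmarks: no-enzyme and uninhibited controls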
# STEP inh – STEP phosphatase inhibitors, primary screen, biochemical, fluorescence intensity, uHTS | Tyrosine-protein phosphatase non-receptor type 5 (Homo sapiens), P54829 | inhibition, % at 20 µM | 360,000 compounds, 0.25% hits | recombinant STEP, OMFP fluorogenic substrate;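 active means inhibition at 20 µM, scaled per plate between control wells, above about 37%, limit read from the data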;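 further: 0% = DMSO with enzyme and substrate and 100% = substrate only without enzyme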
#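 Test system: STEP tyrosine phosphatase / Reagent: OMFP at 25 µM / Doses: 20 µM, 1% DMSO / Read-out: percent inhibition scaled to no-enzyme and uninhibited-enzyme controls, plate-pattern corrected / Detection: FITC-channel fluorescence of OMFP product / Medium: Bis-Tris buffer pH 6.0, 2.5 mM DTT, 0.005% Tween 20 / Schedule: 20 min at room temperature, dark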
# Scp1 inh – Scp-1 phosphatase inhibitors, primary screen, biochemical, colorimetric, uHTS; Recombinant Scp1, phosphopeptide, malachite green phosphate absorbance; 340,000 compounds, 0.88% hits; inhibition, % at 20 µM; Carboxy-terminal domain RNA polymerase II polypeptide A small phosphatase 1 (Homo …; AID 493091, 2011;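 active means inhibition above about 50% at 20 µM, limit read from the data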;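 further: plate controls were DMSO wells with enzyme for no effect and wells lacking enzyme for full effect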
#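 System: SCP-1 catalytic domain; Reagent: Phospho 17-mer peptide substrate; Doses: one concentration, 20 µM, with 1.0% DMSO; Incubation: 45 min room-temperature reaction, 5 min colour, 30 min stabiliser; Signal: Phosphate-binding colour reagent, absorbance read at 630 nm.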
# PP1 counter – PP1-alpha phosphatase inhibitors, primary screen, counter-screen for PP5 inhibitor project, biochemical, fluorescence, OMFP substrate, single point. purified PP1alpha. inhibition, % at 6.7 µM. 320,000 compounds, 0.9% hits. AID 2235, 2010;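 active means inhibition above the mean inhibition of all tested compounds plus 3 SD, computed separately for each screening campaign, cut at about 15% in these data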
# PP1 confirm – PP1 phosphatase inhibitors, confirmation, biochemical, fluorescence, OMFP substrate, triplicate; shares compounds with PP1 counter; inhibition, % at 6.7 µM; 1,900 compounds, 52% hits; purified PP1alpha;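 active means mean PP1 inhibition above a set limit taken from the earlier primary screen, cut at about 15% in these data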
# PP5 counter – PP5 phosphatase inhibition by PP1 hits, confirmation, counter-screen for PP1 inhibitor project, biochemical, fluorescence, triplicate. shares compounds with PP1 counter. purified PP5c, OMFP fluorescence. inhibition, % at 6.7 µM. 1,900 compounds, 4% hits;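 active means mean PP5 inhibition over triplicate wells above about 9.5% taken from the earlier PP1 screen, limit read from the data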
# * marks the source's active call; other numbers are inactive results; / = not tested or not shown.
SMILES,PP5 inh,LMPTP inh,STEP inh,Scp1 inh,PP1 counter,PP1 confirm,PP5 counter
O=C(Nc1ccc(-c2nc3ncccc3o2)cc1)c1ccc(Br)o1,-2.3,7.2,4.6,11.9,24.9*,7.1,-5.5
N#Cc1ccsc1NC(=O)CCS(=O)(=O)c1ccccc1,0.4,-0.1,-1.4,10.0,-1.5,/,/
CC(=O)Nc1ccc(S(=O)(=O)Nc2nc3ccccc3nc2Sc2nncn2C)cc1,-0.3,-1.6,0.7,-5.6,-3.9,/,/
N#Cc1c(N2CCCC(O)C2)nc(N)c2c(N)nc3c(c12)CC(=O)N3C12CC3CC(CC(C3)C1)C2 (stereo not drawn),13.6*,48.8*,19.0,5.3,19.2*,9.0,56.7*
Cc1cc(/C=C\c2ccc3cc(N(C)C)ccc3[n+]2C)c(C)n1-c1ccccc1,6.0,78.2*,15.3,43.4,34.1*,8.0,3.9
O=C(Nc1nc(-c2ccccn2)cs1)c1ccc(Br)s1,3.5,2.0,13.7,-7.0,30.9*,16.7*,-1.6
CCC(=O)NC(=S)Nc1ccc(NC(=O)c2ccc(Br)o2)cc1,-2.5,-2.0,-0.7,-0.9,1.7,/,/
O=C(NCCCN1CCOCC1)c1cccc(S(=O)(=O)N2CCN(c3ccccc3)CC2)c1,-1.5,0.1,-0.1,-3.8,-3.6,/,/
CC(CCc1ccccc1)NC(=O)c1nnc(Cc2ccc(F)cc2)o1 (stereo not drawn),-1.5,-0.6,3.6,-9.8,-0.4,/,/
COC(=O)c1ccc(/C=C/c2ccc3cccc(OC(C)=O)c3n2)cc1,0.8,2.1,-0.8,0.9,20.3*,20.9*,-3.6
C[C@@H]1CN([C@H](C)CO)C(=O)CCCn2nncc2CO[C@H]1CN(C)C(=O)c1cc(-c2ccccc2)on1,/,-2.7,-1.6,/,/,/,/
C/C(=N\NC(=O)C(N)=O)c1ccc(O)cc1O,-0.7,-1.5,0.5,-14.1,-4.4,/,/
CCOc1ccc(CCNC(=O)Cn2ccc3ccccc3c2=O)cc1OCC,2.1,-1.3,0.1,0.4,3.9,/,/
CCOc1ncccc1C(=O)N1CCN(S(=O)(=O)c2ccccc2)CC1,0.6,-0.9,0.1,0.4,0.1,/,/
O=C(CCCN1C(=O)/C(=C\c2ccccc2)SC1=S)Nc1ccc(O)cc1C(=O)O,0.4,1.0,2.6,6.8,4.6,/,/
O=C(Nc1nc(-c2ccccn2)cs1)c1cccc(-n2cnnn2)c1,-0.8,7.5,8.2,-1.7,27.1*,21.3*,-1.8
CCN(CCO)c1nc(SC)nc2c1sc1nc(-c3ccco3)c3c(c12)CCC3,1.6,-0.2,25.8,-14.3,18.5*,27.7*,-0.5
O=[N+]([O-])c1ccccc1/C=C/C=N/n1c(-c2ccc(Cl)cc2)n[nH]c1=S,2.4,37.1,24.5,15.5,25.4*,27.5*,-2.8
Nc1ncc2c(n1)CC(c1ccco1)CC2=O (stereo not drawn),-5.3,60.2*,-0.6,0.2,-3.7,/,/
CCOC(=O)c1sc(NC(=O)c2cc(-c3ccc(C)cc3)nc3ccccc23)c(C#N)c1C,4.6,1.9,9.5,-10.8,-3.4,/,/
CC(=O)Oc1ccc(Oc2ccc(-c3noc(C)n3)cc2)cc1,2.4,0.7,0.5,-8.3,-3.7,/,/
COc1ccc(NC(=O)NNC(=O)COc2ccc3cc(Br)ccc3c2)c(OC)c1,-1.3,-0.2,-0.9,-4.6,19.9*,23.3*,-6.2
O=C1C(Cc2ccccc2)Nc2ncnc(N3CCc4ccccc4C3)c2N1Cc1ccc(Br)cc1 (stereo not drawn),2.2,/,/,/,19.9*,14.7,-0.7
